Screening data from PubChem BioAssay.
FLuc inh counter – firefly luciferase enzyme inhibitors, primary screen, artefact control for luciferase-based inhibitor screens, biochemical, luminescence, ATPLite | hit rate 1.5% among 200,000 | Luciferin 4-monooxygenase (Photinus pyralis), P08659 | inhibition, % at 10 µM | 10 min;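 active = inhibition above about 50% when tested at 10 µM, limit read from the data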
Target sequence (P08659 whole entry, looked up): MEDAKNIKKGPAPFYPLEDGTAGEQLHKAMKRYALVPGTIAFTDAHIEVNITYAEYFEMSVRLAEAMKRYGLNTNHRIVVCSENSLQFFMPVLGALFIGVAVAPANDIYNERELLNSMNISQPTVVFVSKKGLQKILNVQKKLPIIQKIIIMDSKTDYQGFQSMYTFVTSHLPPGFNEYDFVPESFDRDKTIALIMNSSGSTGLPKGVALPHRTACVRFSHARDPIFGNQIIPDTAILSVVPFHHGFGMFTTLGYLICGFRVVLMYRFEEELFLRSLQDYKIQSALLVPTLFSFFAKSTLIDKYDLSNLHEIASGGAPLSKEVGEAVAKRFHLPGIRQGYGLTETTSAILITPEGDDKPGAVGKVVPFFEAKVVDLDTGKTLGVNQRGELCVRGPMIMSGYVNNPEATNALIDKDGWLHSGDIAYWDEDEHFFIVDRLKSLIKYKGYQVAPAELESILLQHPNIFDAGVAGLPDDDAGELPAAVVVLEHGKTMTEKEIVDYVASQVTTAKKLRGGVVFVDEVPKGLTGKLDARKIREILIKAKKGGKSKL
sdo1 growth – growth rescue of sdo1-depleted yeast, primary screen, S. cerevisiae, bone marrow failure model. S. cerevisiae sdo1-depleted JHY4D growth rescue, OD600 30 h; active compounds read high; pdr5 snq2 efflux-pump mutant strain. z-score at 10 µM. hit rate 0.21% among 140,000. AID 817, 2007;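 active = z-score above 3 at both the 24 hr and the 30 hr optical density reads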;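 note: z-score against mean and SD of all compound wells on the same plate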
STAT1 activator – STAT1 signaling activators, primary screen, cell-based, HTS, luciferase reporter; NIH 3T3 STAT1-luciferase reporter, IFN-gamma, luminescence; 100% = IFN-gamma alone, no compound; activation (% of control), % at 5.5 µM; hit rate 2.6% among 200,000;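 active = activation above the screen-wide mean activation plus 3 SD, cut at about 130% in these data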;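 note: raw ratio to IFN-gamma control signal so 100% means no change and 0% no light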
FLuc act counter – FLuc activators, initial screening, artefact control for FLuc-dependent activation tests, biochemical, ATPlite luminescence | Luciferin 4-monooxygenase (Photinus pyralis), P08659 | ATPlite luciferase biochemical, 10 min; 0 = ATP-free wells, 1 = DMSO control | activation factor at 10 µM | 200,000 tested, under 10 active | AID 1027, 2008;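 active = luciferase activation factor, scaled between plate controls, of at least 2 with compound at 10 µM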
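assay system = Luciferase/luciferin detection reagent, cell-free biochemical luciferase assay | also added = ATP substrate | times = 10 min post-reagent at room temperature | measured by = luminescence from luciferase reaction | measure = luciferase activation, seen as luminescence increase over controls | benchmarks = low control with PBS replacing ATP, high control enzyme plus ATP without compound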
NF-kB expr up – activators of NF-kB expression in neurons, primary screen, cell-based, HTS; fold change at 12.5 µM; AID 1239, 2008; human neuronal cells, NF-kB reporter expression; active compounds read high; hit rate 1.6% among 190,000; in the data active = fold change above about 3.3
APP 5'UTR act – activators of APP 5'UTR luciferase reporter, primary screen, SH-SY5Y cells. SH-SY5Y APP 5'UTR luciferase reporter, luminescence; zero percent = DMSO vehicle wells. activation, % at 2 µM. hit rate 1% among 190,000. AID 1276, 2008;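 active = activation above a set limit, based on mean plus 3 SD of controls, cut at about 140% in these data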
Active calls of the source: *. In the library only some 4.3% were active in any assay of this set; here they are far more common.

What do the screens show for `CCOC(=O)C1(Cc2cccc(OC)c2)CCCN(C(=O)c2cc(C)[nH]n2)C1` (stereo unspecified)?
FLuc inh counter: -2; STAT1 activator: 140*; FLuc act counter: 1; NF-kB expr up: 2.5; APP 5'UTR act: 34

What do the screens show for `CCOC(=O)c1c(C)[nH]c2cc(Br)c(O)cc12`?
FLuc inh counter: 2; sdo1 growth: -0.2; STAT1 activator: 103; FLuc act counter: 1; NF-kB expr up: 3.4*; APP 5'UTR act: -44

How did Cc1ccc(C(=O)c2cc([N+](=O)[O-])ccc2N2CCOCC2)c(C)c1 do in these assays?
FLuc inh counter: -5; sdo1 growth: -0.65; STAT1 activator: 105; FLuc act counter: 1; NF-kB expr up: 5.4*; APP 5'UTR act: -94

Results for COc1ccc(N2CCN(/C(=N\S(=O)(=O)c3ccccc3)Nc3nc(C)cc(C)n3)CC2)cc1 ?
FLuc inh counter: -3; sdo1 growth: -0.77; STAT1 activator: 94; FLuc act counter: 1; NF-kB expr up: 0.87; APP 5'UTR act: 18

How did O=C(Nc1cccc(-c2nc3cc(Cl)ccc3o2)c1)C1CCCO1 (stereo unspecified) do in these assays?
FLuc inh counter: 3; sdo1 growth: 0.11; STAT1 activator: 130*; FLuc act counter: 1; NF-kB expr up: 3.4*

What do the screens show for `COC(CNC(=O)c1cccc(-n2c(=S)[nH]c3cc(Cl)ccc3c2=O)c1)OC`?
FLuc inh counter: 5; STAT1 activator: 102; FLuc act counter: 1; NF-kB expr up: 1; APP 5'UTR act: 2

Results for Cc1ccc(C=C2C(=O)c3ccccc3C2=O)s1 ?
FLuc inh counter: 75*; sdo1 growth: -0.55; STAT1 activator: 111; FLuc act counter: 0.3; NF-kB expr up: 1.2; APP 5'UTR act: 26

What do the screens show for `CCN(CC)S(=O)(=O)c1ccc(Cl)c(C(=O)Nc2ccc(Cl)cc2[N+](=O)[O-])c1`?
FLuc inh counter: -4; sdo1 growth: -0.95; STAT1 activator: 85; FLuc act counter: 1; NF-kB expr up: 0.38; APP 5'UTR act: 21

Results for CCCCNC(=O)c1cc(-c2ccc(F)cc2)on1 ?
FLuc inh counter: 9; sdo1 growth: -0.92; STAT1 activator: 136*; FLuc act counter: 0.9; NF-kB expr up: 11*; APP 5'UTR act: 93

Results for CCC(=O)Nc1ccc(-c2nc3ccccc3c(=O)o2)cc1 ?
FLuc inh counter: 74*; STAT1 activator: 63; FLuc act counter: 0.3; APP 5'UTR act: -15

How did CSc1nsc(N/N=C/c2ccc3c(c2)OCO3)c1C#N do in these assays?
FLuc inh counter: 35; STAT1 activator: 150*; FLuc act counter: 0.6; NF-kB expr up: 3.9*; APP 5'UTR act: 168*

Results for O=C(Nc1nonc1-c1ccc(Cl)cc1)c1ccccc1 ?
FLuc inh counter: -7; STAT1 activator: 99; FLuc act counter: 1.1; NF-kB expr up: 1.3; APP 5'UTR act: 0

Results for Cc1cc(C(=O)COc2cccnc2[N+](=O)[O-])c(C)n1Cc1ccco1 ?
FLuc inh counter: 4; STAT1 activator: 89; FLuc act counter: 1; NF-kB expr up: 1.5; APP 5'UTR act: -5

How did CN(N=Nc1ccc([N+](=O)[O-])cc1)c1ccccc1 do in these assays?
FLuc inh counter: 5; sdo1 growth: -1.2; STAT1 activator: 139*; FLuc act counter: 0.9; NF-kB expr up: 2.8; APP 5'UTR act: 52

Results for CCOc1cc(NC(=S)NCCOC)c(OCC)cc1NC(=O)c1ccco1 ?
FLuc inh counter: -9; STAT1 activator: 90; FLuc act counter: 1.1; NF-kB expr up: 0.93; APP 5'UTR act: 6

Results for Oc1cc(NCc2cccnc2)ccc1-c1nc2ccccc2o1 ?
FLuc inh counter: 0; sdo1 growth: -1.5; STAT1 activator: 134*; FLuc act counter: 1; NF-kB expr up: 2.5; APP 5'UTR act: 155*

Results for COc1ccc(OC)c2c1sc(=NC(=O)c1ccco1)n2C ?
FLuc inh counter: -7; sdo1 growth: 0.74; STAT1 activator: 105; FLuc act counter: 1.1; NF-kB expr up: 0.87; APP 5'UTR act: 6

What do the screens show for `Cc1cc(NC(=O)c2noc3c2CCc2ccccc2-3)no1`?
FLuc inh counter: -2; sdo1 growth: 0.2; FLuc act counter: 1; NF-kB expr up: 1.7

Results for Cc1cc2nc3c(c(=O)n2[nH]1)CCCC3 ?
FLuc inh counter: -6; sdo1 growth: 0.83; STAT1 activator: 101; FLuc act counter: 1.1; NF-kB expr up: 1.2; APP 5'UTR act: 6

Results for Nc1nc2ccccc2n1C(=O)c1ccco1 ?
FLuc inh counter: 43; sdo1 growth: 0.95; STAT1 activator: 139*; FLuc act counter: 0.6; NF-kB expr up: 3.1; APP 5'UTR act: 131

What do the screens show for `Cc1ccccc1Nc1nc(N)nc(COC(=O)/C=C/c2ccco2)n1`?
FLuc inh counter: -2; STAT1 activator: 105; FLuc act counter: 1; NF-kB expr up: 1.1; APP 5'UTR act: -4

What do the screens show for `Cc1cc(NC(=O)c2ccc(Cl)cc2)c(C(C)C)cc1O`?
FLuc inh counter: 7; sdo1 growth: 0.71; STAT1 activator: 101; FLuc act counter: 0.9; NF-kB expr up: 0.86; APP 5'UTR act: 8

How did O=C(/C=C/c1ccc2c(c1)OCO2)c1ccco1 do in these assays?
FLuc inh counter: 58*; sdo1 growth: 0.22; STAT1 activator: 109; FLuc act counter: 0.4; NF-kB expr up: 1.5; APP 5'UTR act: 20

Results for C=CCN1C(=O)CC(C(=O)NC)SC1=Nc1ccc(C(=O)OCC)cc1 (stereo unspecified) ?
FLuc inh counter: -5; sdo1 growth: -0.31; STAT1 activator: 96; FLuc act counter: 1.1; NF-kB expr up: 1.4; APP 5'UTR act: 28

What do the screens show for `c1cc(-c2nnc(-c3ccncc3)o2)ccn1`?
FLuc inh counter: -4; sdo1 growth: 0.69; STAT1 activator: 103; FLuc act counter: 1; NF-kB expr up: 1.2; APP 5'UTR act: 17

How did CCN=C1S/C(=C\c2sccc2C)C(=O)N1CC do in these assays?
FLuc inh counter: 4; sdo1 growth: -0.9; STAT1 activator: 130*; FLuc act counter: 1; NF-kB expr up: 1.6; APP 5'UTR act: 41

How did Cc1scc(C(=O)N/N=C/c2ccco2)c1C do in these assays?
FLuc inh counter: 54*; sdo1 growth: 2.3; STAT1 activator: 118; FLuc act counter: 0.5; NF-kB expr up: 2.2; APP 5'UTR act: 72
